Measurements as given in ChEMBL document CHEMBL1781906, “New quinolin-4-yl-1,2,3-triazoles carrying amides, sulphonamides and amidopiperazines as potential antitubercular agents” (2011).
Converted amounts (≈) assume the structure as drawn.

Tests used:
Assay type in all cases: functional
[1] = system: Mycobacterium tuberculosis; assay: Antimycobacterial activity against Mycobacterium tuberculosis H37Rv ATCC 27294 after 7 days by resazurin method; conditions: H37Rv ATCC 27294, 168 h
Outline: (§1)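 H37Rv was grown in Middlebrook 7H9 broth with 10% OADC, diluted to McFarland 2 in the same medium, and added to fresh medium in 96-well plates with compound. Compounds were tested at 1, 10 and 100. The dye turned pink in controls after […] at 37 °C.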

[2] = system: Escherichia coli; assay: Antibacterial activity against Escherichia coli ATCC 25922 after 18 to 24 hrs by […]
[3] = system: Streptococcus pyogenes; assay: Antibacterial activity against Streptococcus pyogenes after 18 to 24 hrs by serial plate dilution method
[4] = system: Staphylococcus aureus; assay: Antibacterial activity against Staphylococcus aureus ATCC 25923 after 18 to 24 hrs by serial plate dilution method
[5] = system: Klebsiella pneumoniae; assay: Antibacterial activity against Klebsiella pneumoniae after 18 to 24 hrs by […]
[6] = system: Pseudomonas aeruginosa; assay: Antibacterial activity against Pseudomonas aeruginosa ATCC 27853 after 18 to 24 hrs by […]
[7] = system: Mycobacterium tuberculosis; assay: Antimycobacterial activity against Mycobacterium tuberculosis H37Rv ATCC 27294 assessed as inhibition of bacterial growth at 1 to 100 ug/ml after 7 days by resazurin method; outline: as §1
[8] = system: Mycolicibacterium fortuitum; assay: Antimycobacterial activity against Mycobacterium fortuitum ATCC 19542 after 7 days by resazurin method; conditions: ATCC 19542, 168 h
Outline: (§2)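 MIC was determined by resazurin microplate assay. Resazurin turns from blue to pink when reduced by viable cells, and wells with no colour change were scored as inhibited. Isoniazid and rifampicin were reference drugs.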

[9] = system: Mycolicibacterium smegmatis; assay: Antimycobacterial activity against Mycobacterium smegmatis ATCC 19420 after 7 days by resazurin method; conditions: ATCC 19420, 168 h; outline: as §2

Row | SMILES | MIC [1] | MIC [2] | MIC [3] | MIC [4] | MIC [5] | MIC [6] | inhibition (INH) [7] | MIC [8] | MIC [9]
1 | COc1ccc2nc(C)cc(-n3cc(CN4CCN(C(C)=O)CC4)nn3)c2c1 | 0.625 µg/mL (≈ 1.64 µM) | 0.1 µg/mL (≈ 0.263 µM) | 0.2 µg/mL (≈ 0.526 µM) | 0.4 µg/mL (≈ 1.05 µM) | 0.1 µg/mL (≈ 0.263 µM) | 0.2 µg/mL (≈ 0.526 µM) | 95% | 100 µg/mL (≈ 263 µM) | 10 µg/mL (≈ 26.3 µM)
2 | COc1ccc2nc(C)cc(-n3cc(CN4CCN(C(=O)c5ccc(Cl)c(Cl)c5)CC4)nn3)c2c1 | 5 µg/mL (≈ 9.78 µM) | 3.12 µg/mL (≈ 6.1 µM) | 0.8 µg/mL (≈ 1.56 µM) | 6.25 µg/mL (≈ 12.2 µM) | 0.8 µg/mL (≈ 1.56 µM) | 0.8 µg/mL (≈ 1.56 µM) | 85% | 100 µg/mL (≈ 196 µM) | 100 µg/mL (≈ 196 µM)
3 | COc1ccc2nc(C)cc(-n3cc(CNC(=O)c4ccccc4F)nn3)c2c1 | 1 µg/mL (≈ 2.55 µM) | 0.4 µg/mL (≈ 1.02 µM) | 0.2 µg/mL (≈ 0.511 µM) | 0.8 µg/mL (≈ 2.04 µM) | 0.2 µg/mL (≈ 0.511 µM) | 0.4 µg/mL (≈ 1.02 µM) | 90% | 100 µg/mL (≈ 255 µM) | 100 µg/mL (≈ 255 µM)
4 | COc1ccc2nc(C)cc(-n3cc(CNC(C)=O)nn3)c2c1 | 0.625 µg/mL (≈ 2.01 µM) | 0.1 µg/mL (≈ 0.321 µM) | 0.2 µg/mL (≈ 0.642 µM) | 0.4 µg/mL (≈ 1.28 µM) | 0.1 µg/mL (≈ 0.321 µM) | 0.2 µg/mL (≈ 0.642 µM) | 95% | 10 µg/mL (≈ 32.1 µM) | 10 µg/mL (≈ 32.1 µM)
5 | COc1ccc2nc(C)cc(-n3cc(CNC(=O)C4CC4)nn3)c2c1 | 1 µg/mL (≈ 2.96 µM) | 0.4 µg/mL (≈ 1.19 µM) | 0.4 µg/mL (≈ 1.19 µM) | 0.4 µg/mL (≈ 1.19 µM) | 0.2 µg/mL (≈ 0.593 µM) | 1.6 µg/mL (≈ 4.74 µM) | 90% | 100 µg/mL (≈ 296 µM) | 100 µg/mL (≈ 296 µM)
6 | COc1ccc2nc(C)cc(-n3cc(CNC(=O)C4CCC4)nn3)c2c1 | 10 µg/mL (≈ 28.5 µM) | 1.6 µg/mL (≈ 4.55 µM) | 0.8 µg/mL (≈ 2.28 µM) | 1.6 µg/mL (≈ 4.55 µM) | 1.6 µg/mL (≈ 4.55 µM) | 0.8 µg/mL (≈ 2.28 µM) | 85% | 100 µg/mL (≈ 285 µM) | 100 µg/mL (≈ 285 µM)
7 | COc1ccc2nc(C)cc(-n3cc(CNC(=O)c4ccc(F)cc4)nn3)c2c1 | 0.625 µg/mL (≈ 1.6 µM) | 0.2 µg/mL (≈ 0.511 µM) | 0.2 µg/mL (≈ 0.511 µM) | 0.8 µg/mL (≈ 2.04 µM) | 0.2 µg/mL (≈ 0.511 µM) | 0.2 µg/mL (≈ 0.511 µM) | 90% | 100 µg/mL (≈ 255 µM) | 10 µg/mL (≈ 25.5 µM)
8 | COc1ccc2nc(C)cc(-n3cc(CNC(=O)c4ccccc4Cl)nn3)c2c1 | 10 µg/mL (≈ 24.5 µM) | 3.12 µg/mL (≈ 7.65 µM) | 3.12 µg/mL (≈ 7.65 µM) | 1.6 µg/mL (≈ 3.92 µM) | 3.12 µg/mL (≈ 7.65 µM) | 6.25 µg/mL (≈ 15.3 µM) | 80% | 100 µg/mL (≈ 245 µM) | 100 µg/mL (≈ 245 µM)
9 | CCc1ccc(C(=O)NCc2cn(-c3cc(C)nc4ccc(OC)cc34)nn2)cc1 | 100 µg/mL (≈ 249 µM) | 3.12 µg/mL (≈ 7.77 µM) | 3.12 µg/mL (≈ 7.77 µM) | 3.12 µg/mL (≈ 7.77 µM) | 3.12 µg/mL (≈ 7.77 µM) | 6.25 µg/mL (≈ 15.6 µM) | 80% | 100 µg/mL (≈ 249 µM) | 100 µg/mL (≈ 249 µM)
10 | COc1ccc2nc(C)cc(-n3cc(CNC(=O)c4ccc(C)cc4)nn3)c2c1 | 100 µg/mL (≈ 258 µM) | 3.12 µg/mL (≈ 8.05 µM) | 0.8 µg/mL (≈ 2.06 µM) | 1.6 µg/mL (≈ 4.13 µM) | 3.12 µg/mL (≈ 8.05 µM) | 6.25 µg/mL (≈ 16.1 µM) |  | 100 µg/mL (≈ 258 µM) | 100 µg/mL (≈ 258 µM)
11 | COc1ccc(C(=O)NCc2cn(-c3cc(C)nc4ccc(OC)cc34)nn2)cc1 | 0.625 µg/mL (≈ 1.55 µM) | 0.1 µg/mL (≈ 0.248 µM) | 0.4 µg/mL (≈ 0.991 µM) | 0.8 µg/mL (≈ 1.98 µM) | 0.1 µg/mL (≈ 0.248 µM) | 0.4 µg/mL (≈ 0.991 µM) | 95% | 10 µg/mL (≈ 24.8 µM) | 5 µg/mL (≈ 12.4 µM)
12 | COc1ccc2nc(C)cc(-n3cc(CNC(=O)c4ccc(C(F)(F)F)cc4)nn3)c2c1 | 0.625 µg/mL (≈ 1.42 µM) | 0.4 µg/mL (≈ 0.906 µM) | 0.2 µg/mL (≈ 0.453 µM) | 0.4 µg/mL (≈ 0.906 µM) | 0.2 µg/mL (≈ 0.453 µM) | 0.4 µg/mL (≈ 0.906 µM) | 95% | 5 µg/mL (≈ 11.3 µM) | 10 µg/mL (≈ 22.7 µM)
13 | COc1ccc2nc(C)cc(-n3cc(CNS(=O)(=O)c4ccc(F)cc4)nn3)c2c1 | 1 µg/mL (≈ 2.34 µM) | 3.12 µg/mL (≈ 7.3 µM) | 0.4 µg/mL (≈ 0.936 µM) | 0.4 µg/mL (≈ 0.936 µM) | 3.12 µg/mL (≈ 7.3 µM) | 0.8 µg/mL (≈ 1.87 µM) | 85% | 100 µg/mL (≈ 234 µM) | 100 µg/mL (≈ 234 µM)
14 | COc1ccc2nc(C)cc(-n3cc(CNS(=O)(=O)c4ccccc4C(F)(F)F)nn3)c2c1 | 1 µg/mL (≈ 2.09 µM) | 0.2 µg/mL (≈ 0.419 µM) | 0.4 µg/mL (≈ 0.838 µM) | 0.8 µg/mL (≈ 1.68 µM) | 0.4 µg/mL (≈ 0.838 µM) | 0.4 µg/mL (≈ 0.838 µM) | 90% | 10 µg/mL (≈ 20.9 µM) | 100 µg/mL (≈ 209 µM)
15 | COc1ccc2nc(C)cc(-n3cc(CNS(=O)(=O)c4ccc(Cl)c(Cl)c4)nn3)c2c1 | 100 µg/mL (≈ 209 µM) | 12.5 µg/mL (≈ 26.1 µM) | 3.12 µg/mL (≈ 6.52 µM) | 1.6 µg/mL (≈ 3.34 µM) | 3.12 µg/mL (≈ 6.52 µM) | 12.5 µg/mL (≈ 26.1 µM) |  | 100 µg/mL (≈ 209 µM) | 100 µg/mL (≈ 209 µM)
